Reference: publication PMC11932705 (Results in chemistry, 2024)
“Also recorded” adds a separate entry of the source.

Test system: adult S. mansoni
Test: Single-concentration phenotypic severity score assay on adult worms
Type: cell-based, Schistosoma mansoni
Details: severity score assay at 5 μM
Outline: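 Adult S. mansoni were exposed to test compound at 5 μM. Adherence, shape, density and mobility were scored visually at 2, 5, 24 and 48 h using a constrained set of phenotypic descriptors, each typically valued 1. The descriptor values were summed into a severity score from 0 (no activity) to 4 (maximal activity). Each compound was screened twice as a singleton and representative data are reported.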

SMILES | Antischistosomal activity in words
O=C(Nc1cc(C(F)(F)F)cnn1)c1ccc(C(F)(F)F)cc1 [compound 49, 4-(Trifluoromethyl)-N-(5-(trifluoromethyl)pyridazin-3-yl)benzamide] | abolished activity; also recorded: inactive against the worm
O=C(Nc1cccc(C(F)(F)F)c1)c1cccc(C(F)(F)F)c1 [compound 33, 3-(Trifluoromethyl)-N-(3-(trifluoromethyl)phenyl)benzamide] | potency is lost
